ChEMBL document CHEMBL3091336, “Analogs of the Allosteric Heat Shock Protein 70 (Hsp70) Inhibitor, MKT-077, as Anti-Cancer Agents” (ACS Med Chem Lett, 2013)
pEC50, pKd: −log10 of the molar value.

How the values were obtained:
MCF7 = experiment: Cytotoxicity against human MCF7 cells assessed as growth inhibition after 72 hrs by MTT assay; assay type: functional, cell-based; conditions: MCF7, 72 h
In short: (§1)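 Antiproliferative activity measured by MTT assay. EC50 is the average of triplicate experiments, with error as SEM.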

MDA-MB-231 = experiment: Cytotoxicity against human MDA-MB-231 cells assessed as growth inhibition after 72 hrs by MTT assay; assay type: functional, cell-based; conditions: MDA-MB-231, 72 h; in short: as §1
MEF = experiment: Cytotoxicity against C57BL/6 mouse MEF assessed as growth inhibition after 72 hrs by MTT assay; assay type: cell-based; conditions: C57BL/6, MEF; in short: as §1
[1] = Half life in mouse liver microsomes at 1 uM incubated for 15 mins prior to beta-NADPH addition by LC-MS/MS analysis; assay type: ADME, Microsome; conditions: for t1/2: microsomes, 0.25 h, 1 µM; for half-life at 1 µM: liver microsomes
In short: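 Compounds at 1 μM incubated with mouse liver microsomes. Degradation followed by LC–MS and reported as half-life.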

[2] = molecular target: Heat shock cognate 71 kDa protein (Homo sapiens, UniProt P11142); experiment: Binding affinity to human HSC70 after 3 hrs by ELISA
Chain of Heat shock cognate 71 kDa protein (P11142 whole entry): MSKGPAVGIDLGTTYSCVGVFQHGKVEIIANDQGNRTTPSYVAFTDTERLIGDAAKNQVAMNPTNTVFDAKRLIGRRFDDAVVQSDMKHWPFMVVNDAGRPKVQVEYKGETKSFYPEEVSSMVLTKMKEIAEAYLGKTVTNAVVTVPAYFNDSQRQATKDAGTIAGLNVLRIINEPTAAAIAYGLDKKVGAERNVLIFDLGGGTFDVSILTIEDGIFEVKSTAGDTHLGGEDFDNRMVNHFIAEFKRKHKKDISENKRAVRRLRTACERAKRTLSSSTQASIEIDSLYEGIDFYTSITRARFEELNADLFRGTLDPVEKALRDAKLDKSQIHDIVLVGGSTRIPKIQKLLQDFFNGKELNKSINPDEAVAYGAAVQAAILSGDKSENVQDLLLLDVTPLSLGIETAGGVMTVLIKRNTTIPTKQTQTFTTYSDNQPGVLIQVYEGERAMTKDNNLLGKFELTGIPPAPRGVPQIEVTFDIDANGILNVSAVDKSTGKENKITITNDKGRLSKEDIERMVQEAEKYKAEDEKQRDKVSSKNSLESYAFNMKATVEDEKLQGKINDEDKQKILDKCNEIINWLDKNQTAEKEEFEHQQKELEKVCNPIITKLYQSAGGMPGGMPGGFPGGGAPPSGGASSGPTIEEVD

SMILES	t1/2 [1]	half-life at 1 µM [1] [min]	pKd [2]	pEC50 (MCF7)	pEC50 (MDA-MB-231)	pEC50 (MEF)
CCn1c(=O)/c(=C2\Sc3c(Cl)cccc3N2C)s/c1=C\c1scc[n+]1Cc1ccccc1.[Cl-]	ND(Insoluble)			6.00	6.30	< 4.52
CCn1c(=O)/c(=C2\Sc3cc(F)ccc3N2C)s/c1=C\c1cccc[n+]1C.[Cl-]	7.7 min			5.21	5.25	< 4.30
CCn1c(=O)/c(=C2\Sc3ccc(F)cc3N2C)s/c1=C\c1cccc[n+]1C.[Cl-]	23 min			4.74	5.11	< 4.30
C=CCn1c(=O)/c(=C2\Sc3ccccc3N2C)s/c1=C\c1cccc[n+]1C.[Cl-]	ND(Insoluble)			5.08	5.44	< 4.30
CCn1c(=O)/c(=C2\Sc3c(F)cccc3N2C)s/c1=C\c1cccc[n+]1C.[Cl-]	16 min			5.07	5.21	< 4.30
CCn1c(=O)/c(=C2\Sc3ccccc3N2C)s/c1=C\c1nccc[n+]1C.[Cl-]	ND(Insoluble)			5.04	5.24	< 4.30
CCn1c(=O)/c(=C2\Sc3ccc(Cl)cc3N2C)s/c1=C\c1scc[n+]1Cc1ccccc1.[Cl-]	ND(Insoluble)			6.10	6.22	< 4.52
CCn1c(=O)/c(=C2\Sc3cccc(F)c3N2C)s/c1=C\c1cccc[n+]1C.[Cl-]	15 min			5.66	5.40	< 4.30
CCn1c(=O)/c(=C2\Sc3ccccc3N2C)s/c1=C\c1cccc[n+]1C.[Cl-]		< 5		5.28	5.70	< 4.30
CCn1c(=O)/c(=C2\Sc3c(Cl)cccc3N2C)s/c1=C\c1cccc[n+]1C.[Cl-]	ND(Insoluble)			5.28	5.39	< 4.30
CN1/C(=c2\s/c(=C\c3cccc[n+]3C)n(Cc3ccccc3)c2=O)Sc2ccccc21.[Cl-]	ND(Insoluble)			5.54	5.74	< 4.30
CCn1c(=O)/c(=C2\Sc3ccccc3N2C)s/c1=C\c1cccc[n+]1CCO.[Cl-]	ND(Insoluble)			5.16	4.62	< 4.30
CCn1c(=O)/c(=C2\Sc3cccc(Cl)c3N2C)s/c1=C\c1scc[n+]1Cc1ccccc1.[Cl-]		8.8		6.10	6.40	5.15
CCn1c(=O)/c(=C2\Sc3cccc(Cl)c3N2C)s/c1=C\c1cccc[n+]1C.[Cl-]	ND(Insoluble)			5.11	5.36	< 4.30
CCC[n+]1ccccc1/C=c1\s/c(=C2/Sc3ccccc3N2C)c(=O)n1CC.[Cl-]	ND(Insoluble)			5.55	5.80	< 4.30
CCn1c(=O)/c(=C2\Sc3ccccc3N2C)s/c1=C\c1scc[n+]1C.[Cl-]	ND(Insoluble)			6.15	5.29	< 4.30
CCn1c(=O)/c(=C2\Sc3ccccc3N2C)s/c1=C\c1cccc[n+]1Cc1ccccc1.[Cl-]	ND(Insoluble)			5.82	6.00	< 4.30
CCn1c(=O)/c(=C2\Sc3ccccc3N2C)s/c1=C\c1scc[n+]1Cc1ccccc1.[Cl-]	ND(Insoluble)			6.22	6.30	5.17
CCn1c(=O)/c(=C2\Sc3ccccc3N2C)s/c1=C\c1cc[n+](C)cc1.[Cl-]	ND(Insoluble)			4.72	5.77	< 4.30

Continued, in another order:

t1/2 [1]	half-life at 1 µM [1] [min]	pKd [2]	SMILES	pEC50 (MCF7)	pEC50 (MDA-MB-231)	pEC50 (MEF)
	10		CCn1c(=O)/c(=C2\Sc3cc(OC)ccc3N2C)s/c1=C\c1cccc[n+]1C.[Cl-]	4.96	5.40	< 4.30
		6.05	CCn1c(=O)/c(=C2\Sc3ccc(OC)cc3N2C)s/c1=C\c1cccc[n+]1CCCCCCNC(=O)CCCC[C@@H]1SC[C@@H]2NC(=O)N[C@@H]21			
		5.70	CCn1c(=O)/c(=C2\Sc3ccccc3N2C)s/c1=C\c1cccc[n+]1CCCCCCNC(=O)CCCC[C@@H]1SC[C@@H]2NC(=O)N[C@@H]21			
ND(Insoluble)			CCn1c(=O)/c(=C2\Sc3ccc(OC)cc3N2C)s/c1=C\c1cccc[n+]1C.[Cl-]	4.85	5.55	< 4.30
		5.40	CCn1c(=O)/c(=C2\Sc3ccc(Cl)cc3N2C)s/c1=C\c1cccc[n+]1CCCCCCNC(=O)CCCC[C@@H]1SC[C@@H]2NC(=O)N[C@@H]21			
		5.27	CCn1c(=O)/c(=C2\Sc3cc(OC)ccc3N2C)s/c1=C\c1cccc[n+]1CCCCCCNC(=O)CCCC[C@@H]1SC[C@@H]2NC(=O)N[C@@H]21			
ND(Insoluble)			CCn1c(=O)/c(=C2\Sc3c(F)cccc3N2C)s/c1=C\c1cccc[n+]1CC.[Cl-]	6.10	5.55	4.57
		5.77	CCn1c(=O)/c(=C2\Sc3cc(Cl)ccc3N2C)s/c1=C\c1cccc[n+]1CCCCCCNC(=O)CCCC[C@@H]1SC[C@@H]2NC(=O)N[C@@H]21			
ND(Insoluble)			CCn1c(=O)/c(=C2\Sc3cccc(F)c3N2C)s/c1=C\c1cccc[n+]1CC.[Cl-]	6.00	5.42	< 4.52
		5.59	CCn1c(=O)/c(=C2\Sc3c(Cl)cccc3N2C)s/c1=C\c1cccc[n+]1CCCCCCNC(=O)CCCC[C@@H]1SC[C@@H]2NC(=O)N[C@@H]21			
		6.00	CCn1c(=O)/c(=C2\Sc3cc(C(F)(F)F)ccc3N2C)s/c1=C\c1cccc[n+]1CCCCCCNC(=O)CCCC[C@@H]1SC[C@@H]2NC(=O)N[C@@H]21			
		5.72	CCn1c(=O)/c(=C2\Sc3c(F)cccc3N2C)s/c1=C\c1cccc[n+]1CCCCCCNC(=O)CCCC[C@@H]1SC[C@@H]2NC(=O)N[C@@H]21			
ND(Insoluble)			CCn1c(=O)/c(=C2\Sc3cc(F)ccc3N2C)s/c1=C\c1cccc[n+]1CC.[Cl-]	6.05	5.08	< 4.52
ND(Insoluble)			CCn1c(=O)/c(=C2\Sc3cc(C(F)(F)F)ccc3N2C)s/c1=C\c1cccc[n+]1C.[Cl-]	< 4.52	4.72	< 4.30
ND(Insoluble)			CCn1c(=O)/c(=C2\Sc3ccc(C(F)(F)F)cc3N2C)s/c1=C\c1cccc[n+]1C.[Cl-]	< 4.52	4.68	< 4.30
ND(Insoluble)			CCn1c(=O)/c(=C2\Sc3ccc(F)cc3N2C)s/c1=C\c1cccc[n+]1CC.[Cl-]	5.62	4.89	< 4.52
ND(Insoluble)			CCn1c(=O)/c(=C2\Sc3ccc(Cl)cc3N2C)s/c1=C\c1cccc[n+]1C.[Cl-]	4.55	5.34	< 4.30
	8.2		CCn1c(=O)/c(=C2\Sc3cc(Cl)ccc3N2C)s/c1=C\c1cccc[n+]1C.[Cl-]	5.02	5.08	< 4.30
ND(Insoluble)			CCn1c(=O)/c(=C2\Sc3ccccc3N2C)s/c1=C\c1scc[n+]1CC.[Cl-]	6.10	5.66	< 4.52
